In ChEMBL document CHEMBL2034960, “Bryonolic acid transcriptional control of anti-inflammatory and antioxidant genes in macrophages in vitro and in vivo” (J Nat Prod, 2012):
Active and inactive are the calls of the source. The rule behind the calls is not given here.

What was measured:
[1] = tested on: RAW264.7; test: Antioxidant activity in mouse RAW264.7 cells assessed as induction of HO1 expression at 50 uM after 24 hrs by immunoblot analysis; type: functional, cell-based
[2] = tested on: RAW264.7; test: Antioxidant activity in LPS-stimulated mouse RAW264.7 cells assessed as induction of HO-1 protein expression after 24 hrs by immunoblot analysis; type: functional, cell-based
[3] = target: T1, Nuclear factor erythroid 2-related factor 2 (Mus musculus) (UniProt Q60795); test: Induction of Nrf2-mediated HO1 mRNA expression in mouse RAW264.7 cells at 100 uM after 16 to 20 hrs by quantitative RT-PCR analysis relative to control; type: cell-based
T1 sequence (whole entry): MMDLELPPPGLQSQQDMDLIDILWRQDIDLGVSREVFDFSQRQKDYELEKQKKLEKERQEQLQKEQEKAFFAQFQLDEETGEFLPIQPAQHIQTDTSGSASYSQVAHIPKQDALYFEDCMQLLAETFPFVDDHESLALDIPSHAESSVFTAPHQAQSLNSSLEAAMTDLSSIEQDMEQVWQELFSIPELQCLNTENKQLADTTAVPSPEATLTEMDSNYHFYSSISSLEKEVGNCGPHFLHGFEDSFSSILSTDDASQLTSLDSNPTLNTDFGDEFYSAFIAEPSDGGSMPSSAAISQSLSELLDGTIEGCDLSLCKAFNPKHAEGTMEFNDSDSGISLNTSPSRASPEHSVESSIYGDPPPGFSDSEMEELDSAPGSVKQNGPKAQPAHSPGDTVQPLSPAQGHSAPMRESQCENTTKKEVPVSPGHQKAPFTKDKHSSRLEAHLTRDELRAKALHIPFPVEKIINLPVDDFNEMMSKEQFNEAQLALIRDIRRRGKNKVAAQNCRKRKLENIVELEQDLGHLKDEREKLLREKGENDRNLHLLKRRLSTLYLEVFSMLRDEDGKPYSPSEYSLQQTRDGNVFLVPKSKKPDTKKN

[4] = target: T1, Nuclear factor erythroid 2-related factor 2 (Mus musculus); test: Induction of nuclear translocation of Nrf2 in mouse RAW264.7 cells assessed as decrease in cytoplasmic fraction at 50 uM after 1 hr; type: cell-based
Procedure, shortened: (§1)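 RAW 264.7 macrophages treated with 50 or 100 μM compound for various times (1–4 h window examined). Cytoplasmic and nuclear fractions were separated and probed for Nrf2 by immunoblot. Translocation was scored as loss of cytoplasmic Nrf2 and nuclear accumulation relative to DMSO control.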

[5] = tested on: RAW264.7; test: Antioxidant activity in LPS-stimulated mouse RAW264.7 cells assessed as induction of HO-1 mRNA expression at 50 uM after 24 hrs by RT-PCR analysis; type: functional, cell-based
[6] = target: T1, Nuclear factor erythroid 2-related factor 2 (Mus musculus); test: Induction of Nrf2-mediated GCLC mRNA expression in mouse RAW264.7 cells at 100 uM after 20 hrs by quantitative RT-PCR analysis relative to control; type: cell-based
[7] = target: T1, Nuclear factor erythroid 2-related factor 2 (Mus musculus); test: Induction of Nrf2-mediated NQO1 mRNA expression in mouse RAW264.7 cells at 100 uM after 24 hrs by quantitative RT-PCR analysis relative to control; type: cell-based
Procedure, shortened: (§2)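 RAW 264.7 cells (DMEM, 10% FBS, 37°C, 5% CO2) exposed to 100 μM compound for a series of time points without stated LPS activation. Total RNA isolated, converted to cDNA, and NQO1 quantified by TaqMan real-time RT-PCR using mouse-specific assays. Fold change versus control derived by the ΔΔCt relative quantification method (40 cycles, 95/60 °C).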

[8] = tested on: Peritoneal macrophage cell; test: Induction of HO1 […] expression in Nrf2-knockout mouse primary peritoneal macrophages at 5 to 100 uM after 48 hrs by immunoblot analysis; type: functional, cell-based
[9] = target: T1, Nuclear factor erythroid 2-related factor 2 (Mus musculus); test: Induction of Nrf2-mediated HO1 […] expression in C57BL/6 mouse primary peritoneal macrophages at 50 uM after 48 hrs by immunoblot analysis
[10] = target: T1, Nuclear factor erythroid 2-related factor 2 (Mus musculus); test: Induction of Nrf2-mediated HO1 […] expression in C57BL/6 mouse primary peritoneal macrophages at 10 uM after 48 hrs by immunoblot analysis
[11] = tested on: RAW264.7; test: Antiinflammatory activity in mouse RAW264.7 cells assessed as inhibition of LPS-induced iNOS protein expression at 50 uM after 24 hrs by immunoblot analysis relative to control; type: functional, cell-based
[12] = tested on: RAW264.7; test: Antioxidant activity in mouse RAW264.7 cells assessed as induction of HO1 expression at 100 uM after 66 hrs by immunoblot analysis; type: functional, cell-based
[13] = tested on: RAW264.7; test: Induction of Nrf2 mRNA expression in mouse RAW264.7 cells at 100 uM after 20 hrs by quantitative RT-PCR analysis relative to control; type: functional
[14] = Solubility of the compound in DMSO; type: physicochemical
[15] = target: T1, Nuclear factor erythroid 2-related factor 2 (Mus musculus); test: Induction of Nrf2-mediated NQO1 mRNA expression in mouse RAW264.7 cells at 100 uM after 20 hrs by quantitative RT-PCR analysis relative to control; type: cell-based; procedure, shortened: as §2
[16] = tested on: RAW264.7; test: Antioxidant activity in LPS-stimulated mouse RAW264.7 cells assessed as induction of HO-1 protein expression at 50 uM after 24 hrs by immunoblot analysis; type: functional, cell-based
[17] = tested on: RAW264.7; test: Antioxidant activity in LPS-stimulated mouse RAW264.7 cells assessed as induction of HO-1 mRNA expression at 100 uM after 4 hrs by RT-PCR analysis; type: functional, cell-based
[18] = target: T1, Nuclear factor erythroid 2-related factor 2 (Mus musculus); test: Induction of Nrf2-mediated NQO1 mRNA expression in mouse RAW264.7 cells at 100 uM after 16 to 20 hrs by quantitative RT-PCR analysis relative to control; type: cell-based
[19] = tested on: RAW264.7; test: Antioxidant activity in mouse RAW264.7 cells assessed as induction of HO1 expression after 24 hrs by immunoblot analysis
[20] = tested on: RAW264.7; test: Antioxidant activity in mouse RAW264.7 cells assessed as induction of HO1 expression at 100 uM after 24 hrs by immunoblot analysis; type: functional, cell-based
[21] = tested on: RAW264.7; test: Antiinflammatory activity in mouse RAW264.7 cells assessed as inhibition of LPS-induced iNOS […] expression at 50 uM after 24 hrs by immunoblot analysis; type: functional, cell-based
[22] = tested on: RAW264.7; test: Antioxidant activity in mouse RAW264.7 cells assessed as induction of HO1 expression at 10 to 100 uM by immunoblot analysis; type: functional, cell-based; conditions: TDE = time-dependent effect
[23] = tested on: RAW264.7; test: Cytotoxicity against mouse RAW264.7 cells at 100 uM after 8 hrs by MTT assay; type: cell-based; conditions: raw264.7, 8 h
[24] = target: T1, Nuclear factor erythroid 2-related factor 2 (Mus musculus); test: Induction of nuclear translocation of Nrf2 in mouse RAW264.7 cells assessed as decrease in cytoplasmic fraction at 100 uM after 1 to 4 hrs; type: cell-based; procedure, shortened: as §1
[25] = target: T1, Nuclear factor erythroid 2-related factor 2 (Mus musculus); test: Induction of Nrf2-mediated GCLC mRNA expression in mouse RAW264.7 cells at 100 uM after 24 hrs by quantitative RT-PCR analysis relative to control; type: cell-based

Activity [3]: Active | Activity [4]: Active | fold change (FC) [6]: 1.8 | Activity [7]: Active | Activity [9]: Active | Activity [10]: Active | solubility [14]: soluble | fold change (FC) [15]: 11.7 | Activity [18]: Active | Activity [24]: Active | Activity [25]: inactive
Structure (SMILES): CC1(C)[C@@H](O)CC[C@]2(C)C3=C(CC[C@@H]12)[C@@]1(C)CC[C@@]2(C)CC[C@@](C)(C(=O)O)C[C@H]2[C@]1(C)CC3 [BRYONOLIC ACID]
Activity [1]: Active | Activity [2]: Dose-dependent effect | Activity [5]: Active | Activity [8]: inactive | Activity [11]: Active | Activity [12]: inactive | fold change (FC) [13]: 1.8 | Activity [16]: Active | Activity [17]: Active | Activity [19]: Dose-dependent effect | Activity [20]: Active | Activity [21]: Active | Activity [22]: tde | Activity [23]: Non-toxic
